Key:
L1210 [1] = assay: Ratio of IC50 for Mycoplasma hyorhinis-infected mouse L1210 cells to IC50 for mouse L1210/0 cells after 48 hrs by cell counting; format: functional
Method in brief: (§1)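 Murine L1210/0 cells were compared with L1210/TK cells, selected for resistance to 5-bromo-2'-dUrd, and with L1210.Hyor cells, chronically infected with Mycoplasma hyorhinis. Cells were grown in DMEM with 10% FBS, 10 mM Hepes and 1 mM pyruvate at 37 °C and 5% CO2, then seeded at 60 000 cells/well with compound. They were Coulter-counted after 48 h. […] Mean of 2–4 experiments.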

L1210 [2] = assay: Cytostatic activity against Mycoplasma hyorhinis-infected mouse L1210 cells after 48 hrs by cell counting; format: functional, cell-based; conditions: L1210, 48 h
Method in brief: (§2)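 Suspension leukemia cells in DMEM with 10% FBS, 10 mM Hepes and 1 mM sodium pyruvate at 37 °C under 5% CO2. Seeded at 60 000 cells/well with graded compound levels. Grown 48 h (L1210) or 72 h (CEM), then counted by Coulter counter. Mean ± SD of two to four independent experiments.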

L1210 [3] = assay: Ratio of IC50 for thymidine-kinase deficient mouse L1210 cells to IC50 for mouse L1210/0 cells after 48 hrs by cell counting; format: functional; method in brief: as §1
HeLa [4] = assay: Cytostatic activity against human HeLa cells […] by cell counting; format: functional, cell-based
HeLa [5] = assay: Cytostatic activity against thymidine-kinase deficient human HeLa cells […]; format: functional, cell-based
CCRF-CEM [6] = assay: Cytostatic activity against thymidine-kinase deficient human CEM cells after 72 hrs by cell counting; format: functional, cell-based; method in brief: as §2
CCRF-CEM [7] = assay: Cytostatic activity against human CEM/0 cells after 72 hrs by cell counting; format: functional, cell-based
Method in brief: (§3)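 Suspension leukemia cells in DMEM with 10% FBS, 10 mM Hepes and 1 mM sodium pyruvate at 37 °C under 5% CO2. Seeded at 60 000 cells/well with graded compound levels. Grown 48 h (L1210) or 72 h (CEM), then counted by Coulter counter. […] Mean ± SD of two to four independent experiments.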

[8] = Cytostatic activity against mouse L1210/0 cells after 48 hrs by cell counting; format: functional, cell-based; conditions: L1210/0, 48 h; method in brief: as §2
L1210 [9] = assay: Cytostatic activity against thymidine-kinase deficient mouse L1210 cells after 48 hrs by cell counting; format: functional, cell-based; conditions: L1210, 48 h; method in brief: as §2
HeLa [10] = assay: Ratio of IC50 for thymidine-kinase deficient human HeLa cells to IC50 for human HeLa cells by cell counting
[11] = Half life in Trizma buffer at pH 7.6 at 3 mg by [31P]NMR spectroscopy in presence of carboxypeptidase Y; format: physicochemical; conditions: yeast (Saccharomyces cerevisiae)
Method in brief: (§4)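 Compound (3.0 mg) in acetone-d6 with Trizma buffer pH 7.6. A control 31P NMR spectrum (202 MHz) was taken at 25 °C, then defrosted carboxypeptidase Y (0.1 mg in Trizma) added. Spectra recorded every 7 min over 14 h at 25 °C to follow conversion to metabolites. Half-life was estimated from these spectra.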

[12] = Drug metabolism in Trizma buffer at pH 7.6 assessed as metabolite 5-Fluoro-2'deoxyuridine 5'-O-[(L-Alaninyl)]phosphate formation at 3 mg measured after 45 mins by [31P]NMR spectroscopy in presence of carboxypeptidase Y; format: physicochemical; conditions: pH 7.6, 0.75 h; method in brief: as §4
[13] = Drug metabolism in Trizma buffer at pH 7.6 assessed as metabolite 5-Fluoro-2'-deoxyuridine-5'-O-[1-naphthyl(L-alaninyl)]phosphate formation at 3 mg measured every 7 mins over 14 hrs by [31P]NMR spectroscopy in presence of carboxypeptidase Y; format: physicochemical; conditions: pH 7.6, 14 h; method in brief: as §4
[14] = Ratio of 5-FU IC50 to compound IC50 for mouse L1210/0 cells after 48 hrs by cell counting; format: functional
L1210 [15] = assay: Ratio of FUDR IC50 to compound IC50 for thymidine-kinase deficient mouse L1210 cells after 48 hrs by cell counting; format: functional
[16] = Hydrolytic stability in aqueous buffer at pH 8 at 4.5 mg measured every 12 mins over 14 hrs by [31P]NMR spectroscopy; format: physicochemical; conditions: pH 8, 14 h
Method in brief: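 Compound (4.5 mg) in methanol-d4 with pH 8 buffer (0.1 M Na2HPO4 adjusted with 0.1 M HCl). In situ 31P NMR (202 MHz) at 37 °C, spectra recorded every 12 min over 14 h.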

[17] = Hydrolytic stability in aqueous buffer at pH 1 at 2.6 mg measured every 12 mins over 14 hrs by [31P]NMR spectroscopy; format: physicochemical; conditions: pH 1, 14 h
Method in brief: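 Compound (2.6 mg) in methanol-d4 with pH 1 buffer made from equal parts 0.2 M HCl and 0.2 M KCl. 31P NMR at 37 °C, spectra recorded every 12 min over 14 h.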

CCRF-CEM [18] = assay: Ratio of IC50 for human CEM cells expressing human ENT1 transporter in presence of NBMPR to IC50 for human CEM cells expressing human ENT1 transporter; format: functional
Method in brief: (§5)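 Human T-lymphocyte CEM cells with (CEM/hEnt-1) or lacking (CEM/hEnt-0) the hENT1 transporter were seeded at 60 000 cells/well with graded compound concentrations. Transporter-inhibition runs added dipyridamole (10 μM) or NBMPR (10 μM) to CEM/hEnt-1 cells. […] Ratios are formed against untreated CEM/hEnt-1 IC50. Mean of 2–4 experiments.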

CCRF-CEM [19] = assay: Ratio of IC50 for human CEM cells expressing human ENT1 transporter in presence of dipyridamole to IC50 for human CEM cells expressing human ENT1 transporter; format: functional; method in brief: as §5
CCRF-CEM [20] = assay: Ratio of IC50 for ENT1 transporter-deficient human CEM cells to IC50 for human CEM cells expressing human ENT1 transporter after 72 hrs by cell counting; format: functional; method in brief: as §5
CCRF-CEM [21] = assay: Cytostatic activity against human CEM cells expressing human ENT1 transporter after 72 hrs by cell counting in presence of NBMPR; format: functional, cell-based
Method in brief: (§6)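 CEM/hEnt-1 cells with 10 μM dipyridamole or 10 μM NBMPR added alongside graded compound levels, in DMEM with 10% FBS, 10 mM Hepes and 1 mM sodium pyruvate at 37 °C under 5% CO2. Seeded at 60 000 cells/well, counted by Coulter counter after 3 days.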

CCRF-CEM [22] = assay: Cytostatic activity against human CEM cells expressing human ENT1 transporter after 72 hrs by cell counting in presence of dipyridamole; format: functional, cell-based; method in brief: as §6
CCRF-CEM [23] = assay: Cytostatic activity against human CEM cells expressing human ENT1 transporter after 72 hrs by cell counting; format: functional, cell-based; method in brief: as §3
CCRF-CEM [24] = assay: Cytostatic activity against ENT1 transporter-deficient human CEM cells after 72 hrs by cell counting; format: functional, cell-based; method in brief: as §3
[25] = Stability of the compound in potassium phosphate buffer at pH 7.4 assessed as E.coli thymidine phosphorylase-mediated release of 5-FU after 5 mins by [19F] NMR spectroscopy; format: ADME; conditions: pH 7.4, 5 min
Method in brief: (§7)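 Compound (6.0 mg) in methanol-d4 plus 300 mM potassium phosphate buffer pH 7.4. […] 19F NMR recorded at 5 min, 14 h and 72 h at 25 °C, with 5-FU identified by its signal near δF 169.50 ppm.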

[26] = Stability of the compound in potassium phosphate buffer at pH 7.4 assessed as E.coli thymidine phosphorylase-mediated release of 5-FU after 14 to 72 hrs by [19F] NMR spectroscopy; format: ADME; method in brief: as §7
[27] = Stability in DMSO/D2O assessed as parent compound at 5 mg measured after 13 hrs 30 mins by [31P]NMR spectroscopy in presence of human serum; format: ADME; conditions: read-out: Stability
Method in brief: (§8)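 Compound (5.0 mg) dissolved in DMSO plus D2O and a control 31P NMR spectrum taken at 37 °C. Previously defrosted human serum then added. Spectra taken every 15 min over 14 h at 37 °C and processed by Lorentz-Gauss deconvolution. Parent and metabolite peaks were tracked by chemical shift.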

[28] = Drug metabolism in DMSO/D2O assessed as metabolite 5-Fluoro-2'deoxyuridine 5'-O-[(L-Alaninyl)]phosphate formation at 5 mg measured after 11 hrs 30 mins by [31P]NMR spectroscopy in presence of human serum; format: ADME; method in brief: as §8
[29] = Drug metabolism in DMSO/D2O assessed as metabolite 5-Fluoro-2'-deoxyuridine-5'-O-[1-naphthyl(L-alaninyl)]phosphate formation at 5 mg measured after 6 hrs 45 mins by [31P]NMR spectroscopy in presence of human serum; format: ADME; method in brief: as §8

SMILES	Ratio IC50 (L1210 [1])	IC50 (L1210 [2]) [nM]	Ratio IC50 (L1210 [3])	IC50 (HeLa [4]) [nM]	IC50 (HeLa [5]) [nM]	IC50 (CCRF-CEM [6]) [nM]	IC50 (CCRF-CEM [7]) [nM]	IC50 [8] [nM]	IC50 (L1210 [9]) [nM]	also measured
COC(=O)[C@H](C)NP(=O)(OC[C@H]1O[C@@H](n2cc(F)c(=O)[nH]c2=O)C[C@@H]1O)Oc1ccccc1 (mixture of isomers)	22	870	2000	280	4700	35000	700	40	41000	Ratio IC50 (HeLa [10]): 15
CCCCCOC(=O)[C@H](C)NP(=O)(OC[C@H]1O[C@@H](n2cc(F)c(=O)[nH]c2=O)C[C@@H]1O)Oc1cccc2ccccc12 (mixture of isomers)	2.9	6	40	29	440	280	15	2.1	130	half-life [11]: < 5 min; Drug metabolism [12]: Active; Drug metabolism [13]: Active; Ratio IC50 [14]: 100
C[C@H](NP(=O)(OC[C@H]1O[C@@H](n2cc(F)c(=O)[nH]c2=O)C[C@@H]1O)Oc1ccccc1)C(=O)OC1CCCCC1 (mixture of isomers)	1.25	40	–	180	5900	1200	170	32	140	Ratio IC50 (L1210 [15]): 21
C[C@H](NP(=O)(OC[C@H]1O[C@@H](n2cc(F)c(=O)[nH]c2=O)C[C@@H]1O)Oc1ccccc1)C(=O)OCc1ccccc1 (mixture of isomers)	5.8	150	–	130	19000	22000	180	26	13000	Stability [16]: Stable; Stability [17]: Stable; Ratio IC50 (CCRF-CEM [18]): 2; Ratio IC50 (CCRF-CEM [19]): 2; Ratio IC50 (CCRF-CEM [20]): 7; IC50 (CCRF-CEM [21]): 720 nM; IC50 (CCRF-CEM [22]): 660 nM; IC50 (CCRF-CEM [23]): 130 nM; IC50 (CCRF-CEM [24]): 1400 nM; Stability [25]: Stable; Stability [26]: Stable
CCOC(=O)[C@H](C)NP(=O)(OC[C@H]1O[C@@H](n2cc(F)c(=O)[nH]c2=O)C[C@@H]1O)Oc1cccc2ccccc12 (mixture of isomers)	3.4	95	–	220	2800	1600	250	28	360	remaining at 13.5 h [27]: 96%; Drug metabolism [28]: Active; Drug metabolism [29]: Active

— ChEMBL document CHEMBL2177092, “Phosphoramidate ProTides of the anticancer agent FUDR successfully deliver the preformed bioactive monophosphate in cells and confer advantage over the parent nucleoside” (J Med Chem, 2011)
